Results: ChEMBL document CHEMBL1123867, “Anticonvulsant O-alkyl sulfamates. 2,3:4,5-Bis-O-(1-methylethylidene)-beta-D-fructopyranose sulfamate and related compounds” (1987)
Activity calls are given as the source filed them. The rule behind the calls is not given here.

Key:
Mus musculus [1] = experiment: Anticonvulsant activity by using a standard maximal electroshock test (MES) in mice, by intraperitoneal administration of the compound; type: functional; settings: ip
Method in brief: (§1)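 Supramaximal electroshock: 50-mA current (60 Hz, 0.20 s) via corneal electrodes induced hind-limb tonic extension; inhibition of this component scored as activity. Mice dosed ip and/or po in aqueous solution or suspension (ca. 0.1% Tween 80, distilled water). Tested at 30, 60, 120 and 240 min (sometimes 45 min); ten mice per time point.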

Mus musculus [2] = experiment: Anticonvulsant activity following p.o. administration by standard maximal electroshock test in mice.; type: functional; settings: po; method in brief: as §1
Mus musculus [3] = experiment: Percentage block of the hind-limb tonic-extensor seizure was determined after application of an electric shock to mice for 60 min followed by 10 mg/kg intraperitoneal dose; type: functional; method in brief: as §1
Mus musculus [4] = experiment: Percentage block of the hind-limb tonic-extensor seizure was determined after application of an electric shock to mice for 60 min followed by 15 mg/kg peroral dose; type: functional; settings: route oral
Method in brief: (§2)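 Mouse MES test: supramaximal seizure from a 50-mA current (60 Hz, 0.20-s) through corneal electrodes. […] Ten mice per time point. Compound given in aqueous solution or in suspension in ca. 0.1% Tween 80 and distilled water. Free food and water except during testing.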

Mus musculus [5] = experiment: Percentage block of the hind-limb tonic-extensor seizure was determined after application of an electric shock to mice for 120 min followed by 10 mg/kg intraperitoneal dose; type: functional; method in brief: as §1
Mus musculus [6] = experiment: Percentage block of the hind-limb tonic-extensor seizure was determined after application of an electric shock to mice for 120 min followed by 15 mg/kg peroral dose; type: functional; settings: route oral; method in brief: as §1
Mus musculus [7] = experiment: Percentage block of the hind-limb tonic-extensor seizure was determined after application of an electric shock to mice for 30 min followed by 10 mg/kg intraperitoneal dose; type: functional; method in brief: as §1
Mus musculus [8] = experiment: Percentage block of the hind-limb tonic-extensor seizure was determined after application of an electric shock to mice for 30 min followed by 15 mg/kg peroral dose; type: functional; settings: route oral; method in brief: as §1
Mus musculus [9] = experiment: Percentage block of the hind-limb tonic-extensor seizure was determined after application of an electric shock to mice for 240 min followed by 10 mg/kg intraperitoneal dose; type: functional; method in brief: as §1
Mus musculus [10] = experiment: Percentage block of the hind-limb tonic-extensor seizure was determined after application of an electric shock to mice for 240 min followed by 15 mg/kg peroral dose; type: functional; settings: route oral; method in brief: as §1
Mus musculus [11] = experiment: Anticonvulsant activity by using a standard maximal electroshock test (MES) in mice, by 100 mg/kg intraperitoneal administration of the compound; I=inactive, 0-10% block; type: functional, organism-based; parameters: dose 100 mg/kg; method in brief: as §1
Mus musculus [12] = experiment: Anticonvulsant activity by using a standard maximal electroshock test (MES) in mice, by 200 mg/kg peroral administration of the compound; I=inactive, 0-10% block; type: functional, organism-based; parameters: dose 200 mg/kg; method in brief: as §1
Mus musculus [13] = experiment: Percentage block of the hind-limb tonic-extensor seizure was determined after application of an electric shock to mice for 60 min followed by 100 mg/kg intraperitoneal dose; type: functional; method in brief: as §1
Mus musculus [14] = experiment: Percentage block of the hind-limb tonic-extensor seizure was determined after application of an electric shock to mice for 120 min followed by 100 mg/kg intraperitoneal dose; type: functional; method in brief: as §1
Mus musculus [15] = experiment: Percentage block of the hind-limb tonic-extensor seizure was determined after application of an electric shock to mice for 120 min followed by 200 mg/kg peroral dose; type: functional; settings: route oral; method in brief: as §1
Mus musculus [16] = experiment: Percentage block of the hind-limb tonic-extensor seizure was determined after application of an electric shock to mice for 30 min followed by 100 mg/kg intraperitoneal dose; type: functional; method in brief: as §1
Mus musculus [17] = experiment: Percentage block of the hind-limb tonic-extensor seizure was determined after application of an electric shock to mice for 30 min followed by 200 mg/kg peroral dose; type: functional; settings: route oral; method in brief: as §1
Mus musculus [18] = experiment: Percentage block of the hind-limb tonic-extensor seizure was determined after application of an electric shock to mice for 240 min followed by 100 mg/kg intraperitoneal dose; type: functional; method in brief: as §1
Mus musculus [19] = experiment: Percentage block of the hind-limb tonic-extensor seizure was determined after application of an electric shock to mice for 240 min followed by 200 mg/kg peroral dose; type: functional; settings: route oral; method in brief: as §1
Mus musculus [20] = experiment: Percentage block of the hind-limb tonic-extensor seizure was determined after application of an electric shock to mice for followed by 200 mg/kg peroral dose; settings: route oral
Mus musculus [21] = experiment: Anticonvulsant activity by using a standard maximal electroshock test (MES) in mice, by 100 mg/kg intraperitoneal administration; i=inactive; type: functional, organism-based; parameters: dose 100 mg/kg; method in brief: as §1
Mus musculus [22] = experiment: Anticonvulsant activity by using a standard maximal electroshock test (MES) in mice, by 200 mg/kg intraperitoneal administration of the compound; I=inactive, 0-10% block; type: functional, organism-based; parameters: dose 200 mg/kg; method in brief: as §1
Mus musculus [23] = experiment: Anticonvulsant activity by using a standard maximal electroshock test (MES) in mice, by 400 mg/kg peroral administration of the compound; I=inactive, 0-10% block; type: functional, organism-based; parameters: dose 400 mg/kg; method in brief: as §1
Mus musculus [24] = experiment: Percentage block of the hind-limb tonic-extensor seizure was determined after application of an electric shock to mice for 60 min followed by 200 mg/kg intraperitoneal dose; type: functional; method in brief: as §2
Mus musculus [25] = experiment: Percentage block of the hind-limb tonic-extensor seizure was determined after application of an electric shock to mice for 60 min followed by 400 mg/kg peroral dose; type: functional; settings: route oral; method in brief: as §2
Mus musculus [26] = experiment: Percentage block of the hind-limb tonic-extensor seizure was determined after application of an electric shock to mice for 120 min followed by 200 mg/kg intraperitoneal dose; type: functional; method in brief: as §1
Mus musculus [27] = experiment: Percentage block of the hind-limb tonic-extensor seizure was determined after application of an electric shock to mice for 120 min followed by 400 mg/kg peroral dose; type: functional; settings: route oral; method in brief: as §1
Mus musculus [28] = experiment: Percentage block of the hind-limb tonic-extensor seizure was determined after application of an electric shock to mice for 30 min followed by 200 mg/kg intraperitoneal dose; type: functional; method in brief: as §1
Mus musculus [29] = experiment: Percentage block of the hind-limb tonic-extensor seizure was determined after application of an electric shock to mice for 30 min followed by 400 mg/kg peroral dose; type: functional; settings: route oral; method in brief: as §1
Mus musculus [30] = experiment: Percentage block of the hind-limb tonic-extensor seizure was determined after application of an electric shock to mice for 240 min followed by 200 mg/kg intraperitoneal dose; type: functional; method in brief: as §1
Mus musculus [31] = experiment: Percentage block of the hind-limb tonic-extensor seizure was determined after application of an electric shock to mice for 240 min followed by 400 mg/kg peroral dose; type: functional; settings: route oral; method in brief: as §1
Mus musculus [32] = experiment: Anticonvulsant activity was determined as percentage of block of the hind-limb tonic-extensor seizure caused by application of an electric shock to mice via corneal electrodes at 30 min by 100 mg/kg intraperitoneal dose; type: functional; method in brief: as §1
Mus musculus [33] = experiment: Anticonvulsant activity was determined as percentage of block of the hind-limb tonic-extensor seizure caused by application of an electric shock to mice via corneal electrodes at 60 min by 100 mg/kg intraperitoneal dose; type: functional; method in brief: as §1
Mus musculus [34] = experiment: Anticonvulsant activity was determined as percentage of block of the hind-limb tonic-extensor seizure caused by application of an electric shock to mice via corneal electrodes at 60 min by 200 mg/kg peroral dose; type: functional; settings: route oral; method in brief: as §1
Mus musculus [35] = experiment: Anticonvulsant activity was determined as percentage of block of the hind-limb tonic-extensor seizure caused by application of an electric shock to mice via corneal electrodes at 120 min by 100 mg/kg intraperitoneal dose; type: functional; method in brief: as §1
Mus musculus [36] = experiment: Anticonvulsant activity was determined as percentage of block of the hind-limb tonic-extensor seizure caused by application of an electric shock to mice via corneal electrodes at 120 min by 200 mg/kg peroral dose; type: functional; settings: route oral; method in brief: as §1
Mus musculus [37] = experiment: Anticonvulsant activity was determined as percentage of block of the hind-limb tonic-extensor seizure caused by application of an electric shock to mice via corneal electrodes at 240 min by 200 mg/kg peroral dose; type: functional; settings: route oral; method in brief: as §1
Mus musculus [38] = experiment: Anticonvulsant activity was determined as percentage of block of the hind-limb tonic-extensor seizure caused by application of an electric shock to mice via corneal electrodes at 240 min by 100 mg/kg intraperitoneal dose; type: functional; method in brief: as §1
Mus musculus [39] = experiment: Anticonvulsant activity by using a standard maximal electroshock test (MES) in mice, by 100 mg/kg intraperitoneal administration; i= Inactive; type: functional, organism-based; parameters: dose 100 mg/kg; method in brief: as §1

SMILES | ED50 (Mus musculus [1]) [mg/kg] | ED50 (Mus musculus [2]) [mg/kg] | Block (Mus musculus [17]) [%] | ED50 (Mus musculus [22]) | ED50 (Mus musculus [23]) | Block (Mus musculus [24]) [%] | Block (Mus musculus [25]) [%] | Block (Mus musculus [26]) [%] | Block (Mus musculus [27]) [%] | Block (Mus musculus [28]) [%] | Block (Mus musculus [29]) [%] | Block (Mus musculus [30]) [%] | Block (Mus musculus [31]) [%] | further results
O=C1NC(=O)C(c2ccccc2)(c2ccccc2)N1 [PHENYTOIN] | 10 | 10 | – | – | – | – | – | – | – | – | – | – | – | Block (Mus musculus [3]): 60%; Block (Mus musculus [4]): 80%; Block (Mus musculus [5]): 80%; Block (Mus musculus [6]): 70%; Block (Mus musculus [7]): 60%; Block (Mus musculus [8]): 50%; Block (Mus musculus [9]): 70%; Block (Mus musculus [10]): 30%
CC1(C)C2CCC(COS(N)(=O)=O)C1C2 (configuration not stated) | – | – | 10 | – | – | – | – | – | – | – | – | – | – | ED50 (Mus musculus [11]): inactive; ED50 (Mus musculus [12]): inactive; Block (Mus musculus [13]): 10%; Block (Mus musculus [14]): 0%; Block (Mus musculus [15]): 10%; Block (Mus musculus [16]): 10%; Block (Mus musculus [18]): 0%; Block (Mus musculus [19]): 0%; Block (Mus musculus [20]): 10%
CC1(C)OC2C3OC(C)(C)O[C@]3(COC(=O)Nc3ccccc3)OC[C@H]2O1 (some centres not stated) | – | – | – | inactive | inactive | 0 | 0 | 0 | 0 | 0 | 0 | 0 | 0 | ED50 (Mus musculus [21]): inactive
NS(=O)(=O)OCC1COC2(CCCCC2)O1 (configuration not stated) | 169 | ~150 | 70 | – | – | – | – | – | – | – | – | – | – | Block (Mus musculus [32]): 30%; Block (Mus musculus [33]): 10%; Block (Mus musculus [34]): 30%; Block (Mus musculus [35]): 0%; Block (Mus musculus [36]): 20%; Block (Mus musculus [37]): 10%; Block (Mus musculus [38]): 0%
CC1(C)OC2C3OC(C)(C)O[C@]3(CO)OC[C@H]2O1 (some centres not stated) | – | – | – | inactive | inactive | 0 | 0 | 0 | 0 | 0 | 0 | 0 | 0 | ED50 (Mus musculus [39]): inactive
